Assay results taken from article PMC4467529 (Bioorganic & medicinal chemistry, 2015).

Columns and labels:
[1] = tested on: NF-κB; type: cell-based, human; conditions: for IC50: Homo sapiens, SW1353, read-out: NF-κB IC50
Outline: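 SW1353 cells were grown in DMEM/F12 with 10% FBS and electroporated with an NF-κB luciferase plasmid (50 μg/mL; 160 V, one 70-ms pulse). They were plated at 1.25 × 10⁵ cells/well for 24 h. […] Parthenolide was the reference; Sp-1 served as control factor.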

[2] = In vitro cytotoxicity, Neutral Red assay; type: cell-based; conditions: African green monkey, Vero cells (kidney fibroblasts)
Outline: (§1)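 Cells were kept in RPMI-1640 with 10% bovine calf serum and amikacin 60 mg/L at 37 °C, 5% CO₂. They were seeded at 25,000 cells/well and grown 24 h, then exposed 48 h to test compound diluted in serum-free medium, tested up to 25 μg/ml. Viability was read by Neutral Red, as % decrease versus vehicle. IC50 came from dose curves, in triplicate, with doxorubicin as reference.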

[3] = In vitro cytotoxicity, Neutral Red assay; type: cell-based; conditions: human, SK-OV-3 ovary carcinoma cells
Outline: (§2)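 Cells grown in RPMI-1640 with 10% bovine calf serum and amikacin (60 mg/L), 37°C, 5% CO₂, 95% humidity. Seeded at 25,000 cells/well, grown 24 h. Test samples diluted in serum-free medium, exposure 48 h. Viable cells counted by Neutral Red uptake; % viability loss against vehicle control. IC50 from dose curves, triplicate, means reported.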

[4] = In vitro cytotoxicity, Neutral Red assay; type: cell-based; conditions: human, BT-549 breast ductal carcinoma cells
Outline: as §1

[5] = In vitro cytotoxicity, Neutral Red assay; type: cell-based; conditions: human, KB oral epidermal carcinoma cells
Outline: as §2

[6] = In vitro cytotoxicity, Neutral Red assay; type: cell-based; conditions: human, SK-MEL malignant melanoma cells
Outline: as §1

[7] = target: iNOS (Mus musculus, UniProt P29477); assay: iNOS inhibitory assay in LPS-induced mouse macrophages; type: cell-based; conditions: LPS-induced RAW264.7 macrophages
[8] = In vitro cytotoxicity, Neutral Red assay; type: cell-based; conditions: pig, LLC-PK11 pig kidney epithelial cells
Outline: as §1

Row | Compound | IC50 [1] [µg/mL] | iNOS inhibitory activity (in words) [7] | IC50 at 48 h [2] [µg/mL] | IC50 at 48 h [3] [µg/mL] | IC50 at 48 h [4] [µg/mL] | IC50 at 48 h [5] [µg/mL] | IC50 at 48 h [6] [µg/mL] | IC50 at 48 h [8] [µg/mL] | NF-κB inhibitory activity (in words) ([1]; PMA-induced SW1353 cells)
1 | O=c1sc2ccccc2n1CCCCN1CCN(CCCCn2c(=O)sc3ccccc32)CC1 [Compound 3f, 3,3′-(piperazine-1,4-diylbis(butane-4,1-diyl))bis(benzo[d]thiazol-2(3H)-one)] | – | no activity | > 25 | > 25 | > 25 | > 25 | > 25 | > 25 | –
2 | O=c1oc2ccccc2n1CCCCCN1CCN(CCCCCn2c(=O)oc3ccccc32)CC1 [Compound 3g, 3,3′-(piperazine-1,4-diylbis(pentane-5,1-diyl))bis(benzo[d]oxazol-2(3H)-one)] | – | – | – | > 25 | > 25 | > 25 | > 25 | > 25 | –
3 | O=c1sc2ccccc2n1CCCN1CCN(CCCn2c(=O)sc3ccccc32)CC1 [Compound 3d, 3,3′-(piperazine-1,4-diylbis(propane-3,1-diyl))bis(benzo[d]thiazol-2(3H)-one)] | > 25 | – | > 25 | > 25 | > 25 | > 25 | > 25 | – | –
4 | O=c1oc2ccccc2n1CCN1CCN(CCn2c(=O)oc3ccccc32)CC1 [Compound 3a, 3,3′-(piperazine-1,4-diylbis(ethane-2,1-diyl))bis(benzo[d]oxazol-2(3H)-one)] | > 25 | – | > 25 | > 25 | > 25 | > 25 | > 25 | > 25 | –
5 | O=c1oc2ccccc2n1CCCCN1CCN(CCCCn2c(=O)oc3ccccc32)CC1 [Compound 3e, 3,3′-(piperazine-1,4-diylbis(butane-4,1-diyl))bis(benzo[d]oxazol-2(3H)-one)] | > 25 | no activity | > 25 | > 25 | > 25 | > 25 | > 25 | > 25 | –
6 | O=c1sc2ccccc2n1CCCCCCN1CCN(CCCn2c(=O)sc3ccccc32)CC1 [Compound 5n, 3-(3-(4-(6-(2-oxobenzo[d]thiazol-3(2H)-yl)hexyl)piperazin-1-yl)propyl)benzo[d]thiazol-2(3H)-one] | – | – | > 25 | > 25 | – | > 25 | – | > 25 | moderately active
7 | O=c1oc2ccccc2n1CCCCCCN1CCN(CCCCn2c(=O)oc3ccccc32)CC1 [Compound 5q, 3-(6-(4-(4-(2-oxobenzo[d]oxazol-3(2H)-yl)butyl)piperazin-1-yl)hexyl)benzo[d]oxazol-2(3H)-one] | – | – | > 25 | > 25 | > 25 | > 25 | > 25 | > 25 | –
8 | O=c1sc2ccccc2n1CCN1CCN(CCn2c(=O)sc3ccccc32)CC1 [Compound 3b, 3,3′-(2,2′-(piperazine-1,4-diyl)bis(ethane-2,1-diyl))dibenzo[d]thaizol-2(3H)-one] | > 25 | – | > 25 | > 25 | > 25 | > 25 | > 25 | > 25 | –

Second part, led by results:

Row | IC50 [1] [µg/mL] | iNOS inhibitory activity (in words) [7] | Compound | IC50 at 48 h [2] [µg/mL] | IC50 at 48 h [3] [µg/mL] | IC50 at 48 h [4] [µg/mL] | IC50 at 48 h [5] [µg/mL] | IC50 at 48 h [6] [µg/mL] | IC50 at 48 h [8] [µg/mL] | NF-κB inhibitory activity (in words) ([1]; PMA-induced SW1353 cells)
9 | > 25 | – | O=c1sc2ccccc2n1CCCN1CCN(CCn2c(=O)sc3ccccc32)CC1 [Compound 5b, 3-(3-(4-(2-(2-oxobenzo[d]thiazol-3(2H)-yl)ethyl)piperazin-1-yl)propyl)benzo[d]thiazol-2(3H)-one] | > 25 | > 25 | > 25 | > 25 | > 25 | – | –
10 | > 25 | – | O=c1oc2ccccc2n1CCCN1CCN(CCn2c(=O)oc3ccccc32)CC1 [Compound 5a, 3-(3-(4-(2-(2-oxobenzo[d]oxazol-3(2H)-yl)ethyl)piperazin-1-yl)propyl)benzo[d]oxazol-2(3H)-one] | > 25 | > 25 | > 25 | > 25 | > 25 | > 25 | –
11 | > 25 | – | O=c1oc2ccccc2n1CCCCCCN1CCN(CCCn2c(=O)oc3ccccc32)CC1 [Compound 5m, 3-(3-(4-(6-(2-oxobenzo[d]oxazol-3(2H)-yl)hexyl)piperazin-1-yl)propyl)benzo[d]oxazol-2(3H)-one] | > 25 | > 25 | > 25 | > 25 | > 25 | > 25 | –
